Assay results published in ChEMBL document CHEMBL1154421, “In vitro suppression of K65R reverse transcriptase-mediated tenofovir- and adefovir-5'-diphosphate resistance conferred by the boranophosphonate derivatives” (Antimicrob Agents Chemother, 2007).

Experiments:
[1] = molecular target: T1, Human immunodeficiency virus type 1 reverse transcriptase (Human immunodeficiency virus 1, UniProt Q72547); assay: Binding affinity to HIV1 wild type reverse transcriptase p66/p51 expressed in Escherichia coli assessed as incorporation of drug to DNA by gel electrophoresis
Outline: (§1)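 Pre-steady-state single-nucleotide incorporation, rapid quench over 10 ms to 30 s. Primer is a 5'-32P-labelled 21-mer annealed to a 31-mer DNA template. Products resolved on 14% acrylamide/8 M urea gels and phosphorimaged. kpol and Kd fitted to a hyperbola.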

[2] = molecular target: Human immunodeficiency virus type 1 reverse transcriptase (Human immunodeficiency virus 1) (UniProt Q72547); assay: Inhibition of HIV1 wild type reverse transcriptase p66/p51 DNA polymerase activity assessed as formation of terminated DNA products; set-up: concentration or dose not given beside the values; details: concentration not given here
[3] = test system: Human immunodeficiency virus type 1 reverse transcriptase (Human immunodeficiency virus 1), Q72547 [K65R]; assay: Binding affinity to HIV1 recombinant reverse transcriptase p66/p51 K65R mutant assessed as ratio of catalytic rate constant to Kd for dATP to drug by gel electrophoresis; outline: as §1
[4] = test system: Human immunodeficiency virus 1; assay: Inhibition of HIV1 […] reverse transcriptase p66/p51 R72A mutant DNA polymerase activity assessed as formation of terminated DNA products; details: concentration not given here
Outline: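 Polymerization rate gel assay with WT or R72A RT (50 nM) and 25 nM 5'-labelled oligo(dA)21 annealed to poly(rU)31, in RT buffer at 37°C. Extension followed over the first seconds with dATP or analogues. Products separated by denaturing gel electrophoresis and autoradiographed.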

[5] = molecular target: T2, Human immunodeficiency virus type 1 reverse transcriptase (Human immunodeficiency virus 1, UniProt Q72547, K65R); assay: Inhibition of HIV1 reverse transcriptase p66/p51 K65R mutant expressed in Escherichia coli using calf thymus DNA substrate
Outline: (§2)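 Recombinant p66/p51 RT, coexpressed with HIV-1 protease in E. coli, affinity-purified and active-site titrated. Reactions used 10 nM RT, 250 µg/ml activated calf thymus DNA and 5 µM each dNTP with [3H]dATP (100 µCi/mmol), run for 15 min across increasing inhibitor. Samples spotted in duplicate on DE81 discs, washed in 0.3 M ammonium formate pH 8.0 and ethanol, then scintillation counted. IC50 averaged from at least three independent experiments.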

[6] = molecular target: Human immunodeficiency virus type 1 reverse transcriptase (Human immunodeficiency virus 1) (UniProt Q72547); assay: Binding affinity to wild type reverse transcriptase assessed as ratio of catalytic rate constant to Kd for incorporation of drug to DNA by gel electrophoresis; outline: as §1
[7] = molecular target: T1, Human immunodeficiency virus type 1 reverse transcriptase; assay: Inhibition of HIV1 wild type reverse transcriptase p66/p51 expressed in Escherichia coli using calf thymus DNA substrate; outline: as §2
[8] = molecular target: T2, Human immunodeficiency virus type 1 reverse transcriptase; assay: Binding affinity to HIV1 recombinant reverse transcriptase p66/p51 K65R mutant expressed in Escherichia coli assessed as incorporation of drug to DNA by gel electrophoresis; outline: as §1
[9] = molecular target: Human immunodeficiency virus type 1 reverse transcriptase (Human immunodeficiency virus 1) (UniProt Q72547); assay: Binding affinity to HIV1 wild type reverse transcriptase p66/p51 assessed as ratio of catalytic rate constant to Kd for dATP to drug by gel electrophoresis; outline: as §1
[10] = test system: Human immunodeficiency virus type 1 reverse transcriptase (Human immunodeficiency virus 1), Q72547 [K65R]; assay: Binding affinity to HIV1 recombinant reverse transcriptase p66/p51 K65R mutant expressed in Escherichia coli assessed as ratio of catalytic rate constant to Kd for incorporation of drug to DNA by gel electrophoresis; outline: as §1
[11] = test system: Human immunodeficiency virus 1; assay: Ratio of IC50 for HIV1 reverse transcriptase p66/p51 K65R mutant to IC50 for HIV1 wild type reverse transcriptase; outline: as §2

Row | Structure (SMILES) | Kd [1] [µM] | inhibition [2] [%] | Ratio [3] | inhibition [4] [%] | IC50 [5] [µM] | Ratio [6] | IC50 [7] [µM] | Kd [8] [µM] | Ratio [9] | Ratio [10] | Ratio IC50 [11]
1 | BP(=O)(COCCn1cnc2c(N)ncnc21)OP(=O)(O)OP(=O)(O)O (centres undefined) | 6.5 | 69 | 8.8 | 53 | 12 | 0.3 | 17 | 7.1 | 21.7 | 0.2 | 0.7
2 | C[C@H](Cn1cnc2c(N)ncnc21)OCP(=O)(O)OP(=O)(O)OP(=O)(O)O | 23 | 74 | 97.8 | 0.2 | 170 | 0.3 | 22 | 18 | 21.9 | 0.02 | 8
3 | Nc1ncnc2c1ncn2CCOCP(=O)(O)OP(=O)(O)OP(=O)(O)O [ADEFOVIR DIPHOSPHATE] | 7.9 | 72 | 17.9 | 1.6 | 52 | 0.9 | 8.3 | 7.7 | 7.7 | 0.1 | 6
4 | Nc1ncnc2c1ncn2[C@H]1C[C@H](O)[C@@H](COP(=O)(O)OP(=O)(O)OP(=O)(O)O)O1 | 7.5 | 75 |  |  |  | 6.7 |  | 6.9 |  | 1.7 | 
5 | BP(=O)(CO[C@H](C)Cn1cnc2c(N)ncnc21)OP(=O)(O)OP(=O)(O)O (some centres undefined) | 33 | 74 | 10 | 45 | 18 | 0.7 | 14.5 | 35 | 9.6 | 0.17 | 1.2
